Assay results gathered from unrelated publications.
Lines come from different studies, so protocols differ.
PTGS2: Prostaglandin G/H synthase 2 (PTGS2, Ovis aries, UniProt P79208)
GSK3B: Glycogen synthase kinase-3 beta (GSK3B, Homo sapiens, UniProt P49841)
AVPR1A: Vasopressin V1a receptor (AVPR1A, Homo sapiens, UniProt P37288)

For `O=C(CSc1nc2nccnc2c(=O)n1CCc1ccccc1)Nc1nccs1`, the inhibition was -11% (Phosphatidylinositol 4-kinase type 2-beta (PI4K2B, Homo sapiens, UniProt Q8TCG2); enzyme activity; inhibitor; 10 µM).
`CN1CC(Oc2cnc(C#N)cc2-c2ccn3nc(NC(=O)C4CC4)cc3c2)C1` has an inhibition of 17% ([Pyruvate dehydrogenase (acetyl-transferring)] kinase isozyme 2, mitochondrial (PDK2, Homo sapiens, UniProt Q15119); enzyme activity; inhibitor; 1 µM).
`O=c1c(O[C@@H]2O[C@H](CO)[C@@H](O)[C@H](O)[C@H]2O)c(-c2ccc(O)cc2)oc2cc(O)cc(O)c12` has an inhibition of 55.1% (PTGS2; enzyme activity; inhibitor; absorbance; 50 µM).
For `Cc1c(C(N)=O)cc([N+](=O)[O-])cc1[N+](=O)[O-]`, the inhibition was 17.1% (GSK3B; enzyme activity; inhibitor; ADP detection; 100 µM).
`Ic1cccc2cnccc12` has an inhibition of 26% (Protein mono-ADP-ribosyltransferase PARP11 (PARP11, Homo sapiens, UniProt Q9NR21); enzyme activity; inhibitor; 10 µM).
The inhibition of `C[C@@H]1O[C@@H](OC[C@H]2O[C@@H](O[C@H]3[C@H](Oc4c(-c5ccc(O)cc5)oc5cc(O)cc(O)c5c4=O)O[C@H](CO)[C@@H](O)[C@@H]3O)[C@H](O)[C@@H](O)[C@@H]2O)[C@H](O)[C@H](O)[C@H]1O` is reported as 57.5% (PTGS2; enzyme activity; inhibitor; absorbance; 50 µM).
`Oc1cccc(Nc2nc(-c3ccc(F)cc3F)cs2)c1` has an inhibition of 1.2% (AVPR1A; cell-free assay; 10 µM).
The inhibition of `O=c1c(O)c(-c2ccc(O)cc2)oc2cc(O)cc(O)c12` is reported as 52.2% (PTGS2; enzyme activity; inhibitor; absorbance; 50 µM).
The inhibition of `O=C(c1ccc(Cl)cc1)N(Cc1ccccc1)C1CCCCC1` is reported as 18.7% (Motilin receptor (MLNR, Homo sapiens, UniProt O43193); cell-free assay; 10 µM).
For `C[C@@H]1O[C@@H](O[C@H]2[C@H](Oc3c(-c4ccc(O)cc4)oc4cc(O)cc(O)c4c3=O)O[C@H](CO[C@@H]3O[C@H](CO)[C@@H](O)[C@H](O)[C@H]3O)[C@@H](O)[C@@H]2O)[C@H](O)[C@H](O)[C@H]1O`, the inhibition was 57.7% (PTGS2; enzyme activity; inhibitor; absorbance; 50 µM).
`NC(=O)N/N=C/c1ccc([N+](=O)[O-])o1` gave an inhibition of 31% (GSK3B; enzyme activity; inhibitor; ADP detection; 100 µM).
`COc1cc(NC(C)=O)c(Cl)cc1C(=O)Nc1nccs1` has an inhibition of -0.8% (AVPR1A; cell-free assay; 10 µM).
The inhibition of `C[C@@H]1CN(c2c(F)c(N)c3c(=O)c(C(=O)O)cn(C4CC4)c3c2F)C[C@H](C)N1` is reported as 14% (GSK3B; enzyme activity; inhibitor; ADP detection; 100 µM).
`CNc1cc(Oc2cc(C(=O)Nc3cc(N4CCN(C)CC4)cc(C(F)(F)F)c3)ccc2C)ncn1` has an inhibition of -98.4% (1-phosphatidylinositol 3-phosphate 5-kinase (PIKFYVE, Homo sapiens, UniProt Q9Y2I7); target engagement in cells; inhibitor; chemoproteomics; Huh-7; 1 µM).
`O=C1OC(CN2CCOCC2)CN1/N=C/c1ccc([N+](=O)[O-])o1` (centres unmarked) gave an inhibition of 20.2% (GSK3B; enzyme activity; inhibitor; ADP detection; 100 µM).
For `CN(C)C1CCN(CC#Cc2nn(C3CCCC3)c3nc(NCc4ccccc4)ncc23)C1` (centres unmarked), the inhibition was -2% (MAP kinase-activated protein kinase 2 (MAPKAPK2, Homo sapiens, UniProt P49137); enzyme activity; inhibitor; FRET; 0.1 µM).
`O=C(C1CCCCC1)N1CC(=O)N2CCc3ccccc3C2C1` (centres unmarked) gave an inhibition of 8.2% (GSK3B; enzyme activity; inhibitor; ADP detection; 100 µM).
For `CCN(CC)c1ccc(C2=NNC(=O)CC2C)cc1[N+](=O)[O-]` (centres unmarked), the inhibition was 2% (High affinity cGMP-specific 3',5'-cyclic phosphodiesterase 9A (PDE9A, Homo sapiens, UniProt O76083); enzyme activity; inhibitor; 0.1 µM).
`CC(=O)NCCc1ccc(O)c(-c2c(O)c(O)c3c(c2O)C(=O)c2c(cc(O)c(C(=O)O)c2C(=O)O)C3=O)c1` has an inhibition of 75.3% (GSK3B; enzyme activity; inhibitor; ADP detection; 100 µM).
For `CCN(c1cc(C#CCN2CCOCC2)cc(C(=O)NCc2c(C)cc(C)[nH]c2=O)c1C)[C@H]1CC[C@H](N(C)CCOC)CC1`, the inhibition was 9% (Protein arginine N-methyltransferase 8 (PRMT8, Homo sapiens, UniProt Q9NR22); enzyme activity; inhibitor; 1 µM).
